Laboratory results taken from ChEMBL document CHEMBL5247599, “New β-arylchalcogeno amines with procognitive properties targeting Carbonic Anhydrases and Monoamine Oxidases” (Eur J Med Chem, 2022).
Active and inactive are the calls of the source. No cut-off for these calls is given here.

What was measured:
[1] = target: Carbonic anhydrase 13 (Homo sapiens) (UniProt Q8N1Q1); assay: Binding affinity to human CA13 by phenol red dye based stopped flow CO2 hydration assay; conditions: filed as activator
Carbonic anhydrase 13 (Homo sapiens), sequence (Q8N1Q1 whole entry, looked up, canonical isoform): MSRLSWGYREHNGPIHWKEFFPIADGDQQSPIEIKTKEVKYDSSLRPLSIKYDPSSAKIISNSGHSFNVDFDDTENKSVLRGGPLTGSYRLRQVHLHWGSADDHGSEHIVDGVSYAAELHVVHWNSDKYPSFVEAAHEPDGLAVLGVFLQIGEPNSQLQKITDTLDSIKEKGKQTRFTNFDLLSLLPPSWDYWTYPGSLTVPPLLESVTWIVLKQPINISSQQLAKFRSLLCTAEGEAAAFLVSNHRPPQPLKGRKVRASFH
Outline: (§1)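 Purified recombinant human CA isoforms. CA-catalysed CO2 hydration was followed by stopped-flow with phenol red at 557 nm, taking initial rates over 10–100 s from at least six traces of the first 5–10% of reaction. Uncatalysed rates were subtracted. Activator stocks were 0.1 mM in deionised water, diluted down to 0.1 nM in assay buffer. K_A came from non-linear least-squares Michaelis–Menten fitting.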

Mus musculus [2] = assay: Pro-cognitive activity in C57Bl6 mouse assessed as attenuation of long-term memory deficit by measuring increase in exploration time for novel object by measuring discrimination index at 25 nmol/uL, icv measured after 48 hrs by novel object recognition test; format: functional
Mus musculus [3] = assay: Pro-cognitive activity in C57Bl6 mouse assessed as attenuation of long-term memory deficit by measuring increase in exploration time for novel juvenile at 25 nmol/uL, icv measured after 48 hrs by novel object recognition test; format: functional, organism-based
Outline: (§2)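 Male adult C57Bl6 mice (8–9 weeks), lateral-ventricle cannula implanted 7 days earlier. Social recognition: 10-min habituation to arena with two empty cups; 24 h later 10-min acquisition with an unfamiliar juvenile (3–4 weeks) under one wire cup. Immediately after, 5 µL i.c.v. infusion at 1 µL/min. Retention at 48 h with familiar and novel juvenile; percentage time exploring each cup (snout-to-cup contact).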

[4] = target: Carbonic anhydrase 5A, mitochondrial (Homo sapiens) (UniProt P35218); assay: Binding affinity to human CA5a by phenol red dye based stopped flow CO2 hydration assay; conditions: filed as activator; outline: as §1
Carbonic anhydrase 5A, mitochondrial (Homo sapiens), sequence (P35218 whole entry): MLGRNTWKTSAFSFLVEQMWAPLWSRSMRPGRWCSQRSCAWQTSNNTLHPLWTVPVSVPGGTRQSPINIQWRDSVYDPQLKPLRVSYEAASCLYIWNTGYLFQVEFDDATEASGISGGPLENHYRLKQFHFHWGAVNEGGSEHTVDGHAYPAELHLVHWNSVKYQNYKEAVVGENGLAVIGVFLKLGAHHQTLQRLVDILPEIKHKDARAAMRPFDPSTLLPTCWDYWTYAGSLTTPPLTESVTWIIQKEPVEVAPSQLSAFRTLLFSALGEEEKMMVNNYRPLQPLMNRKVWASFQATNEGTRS

[5] = target: Carbonic anhydrase 1 (Homo sapiens) (UniProt P00915); assay: Binding affinity to human CA1 by phenol red dye based stopped flow CO2 hydration assay; outline: as §1
Carbonic anhydrase 1 (Homo sapiens), sequence (P00915 2-261 limits assumed): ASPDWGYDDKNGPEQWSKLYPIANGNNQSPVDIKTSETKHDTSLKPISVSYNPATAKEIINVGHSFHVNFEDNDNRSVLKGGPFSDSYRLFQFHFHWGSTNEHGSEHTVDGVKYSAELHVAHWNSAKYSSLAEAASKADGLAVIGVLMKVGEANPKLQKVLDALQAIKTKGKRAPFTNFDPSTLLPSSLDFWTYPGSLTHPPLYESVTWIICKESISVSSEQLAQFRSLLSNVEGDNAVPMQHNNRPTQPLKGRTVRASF

[6] = target: Carbonic anhydrase 12 (Homo sapiens) (UniProt O43570); assay: Binding affinity to human CA12 by phenol red dye based stopped flow CO2 hydration assay; conditions: filed as activator; outline: as §1
Carbonic anhydrase 12 (Homo sapiens), sequence (O43570 whole entry): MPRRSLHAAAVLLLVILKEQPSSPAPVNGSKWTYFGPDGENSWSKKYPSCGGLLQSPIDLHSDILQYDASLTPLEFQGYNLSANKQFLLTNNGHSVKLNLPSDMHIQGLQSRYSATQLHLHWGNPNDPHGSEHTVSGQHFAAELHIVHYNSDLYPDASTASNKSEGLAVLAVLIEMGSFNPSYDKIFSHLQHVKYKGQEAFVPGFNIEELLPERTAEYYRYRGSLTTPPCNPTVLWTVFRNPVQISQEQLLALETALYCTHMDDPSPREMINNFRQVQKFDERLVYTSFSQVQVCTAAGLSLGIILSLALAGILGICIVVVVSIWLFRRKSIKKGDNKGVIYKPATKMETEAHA

[7] = target: T1, Amine oxidase [flavin-containing] A (Homo sapiens, UniProt P21397); assay: Inhibition of human recombinant MAO-A assessed as inhibition of 4-hydroxyquinoline formation using kynuramine as substrate by fluorescence spectrophotometry analysis
T1 sequence (P21397 whole entry): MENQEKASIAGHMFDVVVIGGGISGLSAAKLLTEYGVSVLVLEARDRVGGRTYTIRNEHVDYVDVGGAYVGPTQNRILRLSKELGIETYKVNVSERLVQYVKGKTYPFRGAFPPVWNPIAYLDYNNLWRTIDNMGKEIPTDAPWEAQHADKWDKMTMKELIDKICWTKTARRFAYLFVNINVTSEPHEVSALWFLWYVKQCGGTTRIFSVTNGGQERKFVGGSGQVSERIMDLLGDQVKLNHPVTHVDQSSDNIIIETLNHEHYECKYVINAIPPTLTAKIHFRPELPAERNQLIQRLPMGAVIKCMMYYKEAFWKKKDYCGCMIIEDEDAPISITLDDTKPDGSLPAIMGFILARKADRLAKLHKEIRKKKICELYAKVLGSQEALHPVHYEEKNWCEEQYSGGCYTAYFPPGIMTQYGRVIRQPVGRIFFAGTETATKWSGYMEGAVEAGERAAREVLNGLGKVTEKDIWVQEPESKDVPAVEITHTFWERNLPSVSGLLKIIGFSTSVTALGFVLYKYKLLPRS
Outline: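 Recombinant human MAO-A with kynuramine as substrate. The 4-hydroxyquinoline product was quantified by fluorescence spectrophotometry, and IC50 values were determined.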

[8] = Toxicity in overnight fasted C57Bl6 mouse assessed as reduction in food intake at 50 nmol/uL administered directly into lateral ventricle measured for 2 hrs; conditions: in vivo, icv_or_intrathecal
Outline: (§3)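 Overnight-fasted male C57Bl6 mice received a lateral-ventricle infusion. Food was presented 30 min later, and intake was recorded at 0.5 h intervals over 2 h as cumulative consumption corrected for body weight; n = 8–9 per group.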

Mus musculus [9] = assay: Pro-cognitive activity in C57Bl6 mouse assessed as attenuation of long-term memory deficit by measuring increase in exploration time for novel juvenile at 50 nmol/uL, icv measured after 48 hrs by novel object recognition test; format: functional, organism-based; outline: as §2
[10] = target: Carbonic anhydrase 7 (Homo sapiens) (UniProt P43166); assay: Binding affinity to human CA7 by phenol red dye based stopped flow CO2 hydration assay; conditions: filed as activator; outline: as §1
Carbonic anhydrase 7 (Homo sapiens), sequence (P43166 whole entry): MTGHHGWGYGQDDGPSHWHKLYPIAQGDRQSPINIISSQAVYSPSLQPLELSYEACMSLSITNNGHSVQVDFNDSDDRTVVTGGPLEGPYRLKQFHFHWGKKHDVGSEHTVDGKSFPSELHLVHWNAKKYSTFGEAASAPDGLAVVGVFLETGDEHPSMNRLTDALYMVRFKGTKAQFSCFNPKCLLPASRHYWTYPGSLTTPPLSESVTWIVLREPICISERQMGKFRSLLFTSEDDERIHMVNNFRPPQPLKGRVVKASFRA

[11] = target: Carbonic anhydrase 9 (Homo sapiens) (UniProt Q16790); assay: Binding affinity to human CA9 by phenol red dye based stopped flow CO2 hydration assay; outline: as §1
Mus musculus [12] = assay: Pro-cognitive activity in C57Bl6 mouse assessed as attenuation of long-term memory deficit by measuring increase in exploration time for novel object by measuring discrimination index at 50 nmol/uL, icv measured after 24 hrs by novel object recognition test; format: functional
Outline: (§4)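 Novel object recognition in adult male C57Bl6 mice. Habituation was 10 min in an empty arena. Twenty-four hours later, mice explored two identical objects for 5 min, then received an immediate 5 µL lateral-ventricle infusion at 1 µL/min. A 5-min retention test with one familiar and one novel object followed 24 h later. Scores were % exploration time and DI = (tN−tF)/(tN+tF).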

[13] = target: Carbonic anhydrase 6 (Homo sapiens) (UniProt P23280); assay: Binding affinity to human CA6 by phenol red dye based stopped flow CO2 hydration assay; outline: as §1
Carbonic anhydrase 6 (Homo sapiens), sequence (P23280 whole entry): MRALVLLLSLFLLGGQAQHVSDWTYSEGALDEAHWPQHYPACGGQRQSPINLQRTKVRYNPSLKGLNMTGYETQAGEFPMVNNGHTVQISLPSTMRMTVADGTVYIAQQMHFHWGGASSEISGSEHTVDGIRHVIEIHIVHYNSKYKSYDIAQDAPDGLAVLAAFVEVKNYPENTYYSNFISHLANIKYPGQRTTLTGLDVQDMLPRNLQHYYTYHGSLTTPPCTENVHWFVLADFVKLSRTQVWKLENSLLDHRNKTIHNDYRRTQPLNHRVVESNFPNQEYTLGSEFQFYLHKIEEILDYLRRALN

[14] = target: Carbonic anhydrase 2 (Homo sapiens) (UniProt P00918); assay: Binding affinity to human CA2 by phenol red dye based stopped flow CO2 hydration assay; outline: as §1
Mus musculus [15] = assay: Pro-cognitive activity in C57Bl6 mouse assessed as attenuation of long-term memory deficit by measuring increase in exploration time for novel object at 25 nmol/uL, icv measured after 24 hrs by novel object recognition test; format: functional, organism-based; outline: as §4
[16] = target: Carbonic anhydrase 5B, mitochondrial (Homo sapiens) (UniProt Q9Y2D0); assay: Binding affinity to human CA5b by phenol red dye based stopped flow CO2 hydration assay; conditions: filed as activator; outline: as §1
Carbonic anhydrase 5B, mitochondrial (Homo sapiens), sequence (Q9Y2D0 whole entry): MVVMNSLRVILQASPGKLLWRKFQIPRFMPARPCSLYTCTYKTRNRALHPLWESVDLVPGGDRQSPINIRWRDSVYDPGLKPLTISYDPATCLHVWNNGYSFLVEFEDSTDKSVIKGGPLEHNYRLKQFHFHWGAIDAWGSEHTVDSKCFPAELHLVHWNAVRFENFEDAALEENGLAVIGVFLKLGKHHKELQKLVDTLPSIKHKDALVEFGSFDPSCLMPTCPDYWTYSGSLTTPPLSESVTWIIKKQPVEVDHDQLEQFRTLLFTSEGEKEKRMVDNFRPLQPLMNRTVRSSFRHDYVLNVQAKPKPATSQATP

[17] = target: Carbonic anhydrase 4 (Homo sapiens) (UniProt P22748); assay: Binding affinity to human CA4 by phenol red dye based stopped flow CO2 hydration assay; conditions: filed as activator; outline: as §1
Carbonic anhydrase 4 (Homo sapiens), sequence (P22748 whole entry): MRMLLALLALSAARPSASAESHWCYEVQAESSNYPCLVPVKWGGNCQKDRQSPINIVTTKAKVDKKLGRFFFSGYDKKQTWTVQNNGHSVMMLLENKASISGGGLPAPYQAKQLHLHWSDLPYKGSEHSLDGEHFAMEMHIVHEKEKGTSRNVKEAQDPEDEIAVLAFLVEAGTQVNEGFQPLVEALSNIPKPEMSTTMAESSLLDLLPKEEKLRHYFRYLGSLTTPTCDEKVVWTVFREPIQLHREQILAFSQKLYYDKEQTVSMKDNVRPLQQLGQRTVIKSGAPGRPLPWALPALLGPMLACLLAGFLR

Mus musculus [18] = assay: Pro-cognitive activity in C57Bl6 mouse assessed as attenuation of long-term memory deficit by measuring increase in exploration time for novel object at 50 nmol/uL, icv measured after 24 hrs by novel object recognition test; format: functional, organism-based
Outline: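 Male adult C57Bl6 mice (8–9 weeks), lateral-ventricle cannula implanted one week before. 10-min habituation to empty open-field arena; 24 h later, 5-min acquisition with two identical objects, followed immediately by 5 µL i.c.v. infusion at 1 µL/min. 5-min retention test 24 h after acquisition with one familiar and one novel object; percentage exploration time per object, two-way ANOVA with Bonferroni.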

Mus musculus [19] = assay: Pro-cognitive activity in C57Bl6 mouse assessed as attenuation of long-term memory deficit by measuring increase in exploration time for novel juvenile by measuring discrimination index at 50 nmol/uL, icv measured after 48 hrs by novel object recognition test; format: functional
Outline: (§5)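 Social recognition in adult male C57Bl6 mice with intracerebroventricular cannulae. Habituation was 10 min with two empty cups. Twenty-four hours later, a novel 3–4-week-old juvenile was placed under one cup for 10 min of exploration, followed immediately by a 5 µL infusion at 1 µL/min. Retention 48 h later offered familiar versus novel juvenile, scoring snout-to-cup contact. DI = (tN−tF)/(tN+tF).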

Mus musculus [20] = assay: Pro-cognitive activity in C57Bl6 mouse assessed as attenuation of long-term memory deficit by measuring increase in exploration time for novel juvenile by measuring discrimination index at 25 nmol/uL, icv measured after 48 hrs by novel object recognition test; format: functional; outline: as §5
Mus musculus [21] = assay: Ex vivo activation of C57Bl6 mouse hippocampus homogenate CA assessed as increase in protein activity at 50 nmol/uL, icv measured after 30 mins by stopped flow spectrophotometric method; format: functional, organism-based
Outline: (§6)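 Adult male C57Bl6 mice with lateral-ventricle cannulae received 5 µL at 1 µL/min. After 30 min, cortex and hippocampus were dissected on ice, homogenised in 20 mM Hepes pH 7.5 and spun at 20000g for 30 min. Stopped-flow CO2 hydration used 0.2 mM phenol red (557 nm), 20 mM NaClO4, 20°C and 1.7–17 mM CO2. Activity is expressed as % of vehicle mean; 6 mice/group.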

Mus musculus [22] = assay: Ex vivo activation of C57Bl6 mouse cortex homogenate CA assessed as increase in protein activity at 50 nmol/uL, icv measured after 30 mins by stopped flow spectrophotometric method; format: functional, organism-based; outline: as §6
[23] = target: Carbonic anhydrase 3 (Homo sapiens) (UniProt P07451); assay: Binding affinity to human CA3 by phenol red dye based stopped flow CO2 hydration assay; conditions: filed as activator; outline: as §1
Carbonic anhydrase 3 (Homo sapiens), sequence (P07451 whole entry): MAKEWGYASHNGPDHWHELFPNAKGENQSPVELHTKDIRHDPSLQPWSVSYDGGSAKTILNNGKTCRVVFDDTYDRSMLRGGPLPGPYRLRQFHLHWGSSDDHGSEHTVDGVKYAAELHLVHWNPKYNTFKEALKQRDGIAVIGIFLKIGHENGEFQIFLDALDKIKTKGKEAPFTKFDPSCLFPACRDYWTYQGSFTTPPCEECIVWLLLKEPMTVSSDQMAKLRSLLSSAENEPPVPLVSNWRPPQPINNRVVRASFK

[24] = Toxicity in C57Bl6 mouse assessed as reduction in distance travel at 50 nmol/uL administered directly into lateral ventricle by open field test; conditions: in vivo, icv_or_intrathecal
Outline: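 Cannulated adult male C57Bl6 mice were placed in a 60×70 cm open-field arena 30 min after a 5 µL lateral-ventricle infusion. Total distance travelled over a 5-min session was recorded by overhead video tracking.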

[25] = target: Carbonic anhydrase 14 (Homo sapiens) (UniProt Q9ULX7); assay: Binding affinity to human CA14 by phenol red dye based stopped flow CO2 hydration assay; conditions: filed as activator; outline: as §1
Carbonic anhydrase 14 (Homo sapiens), sequence (Q9ULX7 whole entry): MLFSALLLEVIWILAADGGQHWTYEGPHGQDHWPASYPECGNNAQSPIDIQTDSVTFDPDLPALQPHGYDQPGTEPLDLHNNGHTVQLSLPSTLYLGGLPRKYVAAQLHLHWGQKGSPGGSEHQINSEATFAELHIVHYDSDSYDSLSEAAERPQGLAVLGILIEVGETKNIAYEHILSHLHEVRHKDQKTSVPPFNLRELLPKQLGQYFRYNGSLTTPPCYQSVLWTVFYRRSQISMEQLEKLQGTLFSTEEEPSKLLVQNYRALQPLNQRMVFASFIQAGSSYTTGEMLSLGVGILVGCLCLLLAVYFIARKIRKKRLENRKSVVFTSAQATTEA

[26] = Toxicity in overnight fasted C57Bl6 mouse assessed as reduction in food intake at 50 nmol/uL administered directly into lateral ventricle measured for 30 mins; conditions: in vivo, icv_or_intrathecal, 0.5 h; outline: as §3

SMILES | Ka [1] [µM] | Ka [4] [µM] | Ka [6] [µM] | Activity [8] | Ka [10] [µM] | Ka [14] [µM] | Ka [16] [µM] | Ka [17] [µM] | Ka [23] [µM] | Activity [24] | Ka [25] [µM] | further results
CC(N)C[Se]c1ccccc1 (stereo not given) | 58.6 | 14.7 | 59.5 | Non-Toxic | 20.6 | > 100 | 26.3 | 8.6 | 14.3 | Non-Toxic | 9.9 | Activity_index (Mus musculus [2]): 0.006; Activity (Mus musculus [3]): inactive; Ka ([5]; filed as activator): 9.9 µM; IC50 [7]: 9.79 µM; Activity (Mus musculus [9]): Active; Ka ([11]; filed as activator): 49.6 µM; Activity_index (Mus musculus [12]): 0.206; Ka ([13]; filed as activator): 57.2 µM; Activity (Mus musculus [15]): inactive; Activity (Mus musculus [18]): Active; Activity_index (Mus musculus [19]): 0.156; Activity_index (Mus musculus [20]): 0.011; Activity (Mus musculus [21]): Active; Activity (Mus musculus [22]): Active
CC(N)Cc1ccccc1 (stereo not given) [AMPHETAMINE] | 24.1 | 0.81 | 0.64 | Toxic | 0.91 | > 150 | 2.56 | 0.094 | 87.7 | Toxic | 9.15 | Ka [5]: > 150 µM; Ka [11]: > 150 µM; Ka [13]: > 150 µM; Activity [26]: Toxic
